Drawing on ChEMBL document CHEMBL4513216, “Probing the Open Global Health Chemical Diversity Library for Multistage-Active Starting Points for Next-Generation Antimalarials” (ACS Infect Dis, 2020), this text covers cytotoxicity for 71 molecules.

The nature of the series: Toxicity liver stage against HepG2, at 10uM. The note with it: human, HepG2-A16-CD81EGFP cells; read-out: INHIBITION
Set-up: test concentration 10 uM, cell line HepG2-A16-CD81EGFP. The format is cell-based. In a few lines: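 Uninfected HepG2-A16-CD81EGFP cells, 3 × 10^3 per well, 1536-well, plated on prespotted compound at 10 μM final, parasite-free screening media added to match infected plates; puromycin 10 μM positive, DMSO 0.5% negative; run in parallel with 48 h PbLuc assay at 37 °C, 5% CO2; viability by CellTiter-Glo luminescence, normalized to controls.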
As for `CC(C)(C)CC(=O)NCCn1nc(C2CCNC2)c2cccnc21` (stereo unspecified), the cytotoxicity at 10 µM was -0.00173%.
Take `Cc1nc(-c2ccccc2)ccc1C(=O)N1CCn2c(C)nnc2C1`: the cytotoxicity at 10 µM amounted to 4.01%.
On to `O=C(CN1CCC2(CC1)NC(=O)c1cc(Br)ccc1N2)NC1CC1`, for which the cytotoxicity at 10 µM amounted to 4.79%.
As for `CCC1(C(=O)O)CCCN(C(=O)c2ccc(N3CCN(C)CC3)cc2)C1` (stereo unspecified), the figure is -2.35%; as for `Cc1nnc2n1CCN(C(=O)c1cc(C)n(-c3cccnc3)c1C)C2`, -6.63%.
On to `c1ccc2sc(CN3CCOC(Cn4cncn4)C3)nc2c1` (stereo unspecified), for which the cytotoxicity at 10 µM was -0.489%.
As for `CC(Nc1cccc(CN2CCOC2=O)c1)C(=O)Nc1ccccc1F` (stereo unspecified), the cytotoxicity at 10 µM was -5.25%.
The value for `Cc1nn(CCc2nnc(NCC(C)C)s2)c(C)c1Br` was 1.91%; that for `NC(=O)C1CN(C(=O)Nc2cc(Cl)cc(Cl)c2)CCO1` (stereo unspecified) was 55.1%.
The value for `O=C(CCOc1ccccc1F)N1CCC(O)CC1` was -14%; that for `NS(=O)(=O)N1CCc2ccc(NC(=O)CC(F)(F)F)cc21` was 6.15%.
For `COCCCN1CC2(CCCN(c3ncc(Cl)cc3F)C2)CCC1=O` (stereo unspecified), the cytotoxicity at 10 µM was -13.1%.
Turning to `N#CCc1cccc(C(=O)N2CCN(CC(O)c3ccccc3)CC2)c1` (stereo unspecified), the cytotoxicity at 10 µM is -10.7%.
`O=C(NCC1CCOC1)c1cc(-c2ccc(Cl)cc2)n[nH]1` (stereo unspecified): the cytotoxicity at 10 µM was -14%.
`CCOc1cccc(NCc2cnc(N3CCN(C)CC3)nc2)n1`: the cytotoxicity at 10 µM was found to be 1.75%.
Consider `CC(NCCNS(=O)(=O)c1cccc(Cl)c1)C1CCOCC1` (stereo unspecified), for which the cytotoxicity at 10 µM was -1.6%.
As for `O=C(NC1CC1)N1CCC2(CC1)CC(N1CCOCC1)c1ccccc12` (stereo unspecified), the cytotoxicity at 10 µM is -109%.
For `Cc1ccsc1C(CNC(=O)c1cc(=O)c2ccccc2[nH]1)N(C)C` (stereo unspecified), the cytotoxicity at 10 µM was -2.89%.
As for `Cc1nnc(N2C[C@H](C(=O)NCC3CC3)[C@@H]3CCO[C@@H]3C2)s1`, the cytotoxicity at 10 µM was found to be 17.1%.
For the molecule `Cc1cccc(CN2CCc3[nH]nc(C(=O)N4CCNC(=O)C4)c3C2)n1`, the cytotoxicity at 10 µM was 18.2%.
On to `CSc1cccc(NC(C)C(=O)Nc2nccs2)c1` (stereo unspecified), for which the cytotoxicity at 10 µM was determined as 3.05%.
On to `Cc1cc(-c2cnn(CCNC(=O)CCn3cccn3)c2C2CC2)on1`, for which the cytotoxicity at 10 µM is -4.66%.
Regarding `Cc1cc(C)n(CC2CN(Cc3ccc(C(N)=O)cc3)CCO2)n1` (stereo unspecified), the cytotoxicity at 10 µM was -15.1%.
`O=C(NC[C@H]1OC[C@@H](NCc2ccccc2)[C@@H]1O)Nc1ccccc1`: the cytotoxicity at 10 µM amounted to 1.97%.
The value for `COCC(C)NC(=O)NCCCc1cc(N)n(-c2ccccc2)n1` (stereo unspecified) was -12.2%; that for `Cc1cc(F)c(S(=O)(=O)Nc2ccn(CCCC#N)n2)cc1F` was 19.3%.
For the molecule `Cc1oncc1S(=O)(=O)N1CCCC(C)(Cc2ccc3c(c2)OCO3)C1` (stereo unspecified), the cytotoxicity at 10 µM was found to be 1.3%.
`Cc1noc(CN(Cc2cccs2)C2CC2)n1`: the cytotoxicity at 10 µM is -0.243%.
Take `CC(C)Cc1cc(C(=O)N2CCC(C(=O)N3CCOCC3)CC2)on1`: the cytotoxicity at 10 µM is -8.61%.
With `CC(C)n1c(C2CCCN(CC(N)=O)C2)nc2ccccc21` (stereo unspecified), the cytotoxicity at 10 µM is -7.68%.
As to `Cn1cnc2c(-c3ccccc3)nc(C3CCNCC3)cc21`, the cytotoxicity at 10 µM was -109%.
As for `CCOc1ccnc(N2CCN(C(=O)c3ccn(C)c(=O)c3)CC2)n1`, the figure is -14.8%.
As to `CC(C)(C)[S+]([O-])CCNC(=O)c1ccc(Cl)c2cccnc12` (stereo unspecified), the cytotoxicity at 10 µM is -44.5%.
With `CNC(=O)CCN(C)c1nc(-c2ccncc2)nc2c1CCNC2`, the cytotoxicity at 10 µM is -1.54%.
Consider `COc1ccccc1CC(NC(=O)N1CCC[C@@H]1CO)C(C)C` (stereo partly specified), for which the cytotoxicity at 10 µM was 3.34%.
Take `Cn1cnc2c1CCN(CCCOc1ccc(C#N)cc1)C2`: the cytotoxicity at 10 µM is -12.4%.
As for `COc1cc(C#N)ccc1OCC(=O)NS(=O)(=O)c1ccccc1`, the figure is 0.165%; as for `CC(C)(C)Oc1ccc(NCC(=O)NCc2ccco2)cc1`, 2.21%.
Take `COCCN1CCn2c(CN(C)C(C)C)cnc2C1`: the cytotoxicity at 10 µM is -2.92%.
Consider `Cc1ncc(-c2ccnc(NCCO)n2)c(C2CCCCC2)n1`, for which the cytotoxicity at 10 µM was -11%.
Take `COc1ccc(-n2c(SCC(=O)O)nnc2-c2cn[nH]c2)cc1`: the cytotoxicity at 10 µM is -4.59%.
The value for `COc1cccc(NC(=O)c2nc3ccccc3n(C)c2=O)c1` was 4.47%; that for `Cc1nc(C(=O)N2CCCC2c2cnn(C)c2)ccc1C#N` (stereo unspecified) was -13.4%.
The value for `NCC1Cc2cc(-c3nccc(N4CCC(O)CC4)n3)cc(F)c2O1` (stereo unspecified) was 14.2%.
In the case of `CC(C)N1CCC(CC(=O)NC[C@H]2CCc3ccccc3O2)CC1`, the cytotoxicity at 10 µM worked out at 2.04%.
`CN(CC(=O)Nc1cccc(F)c1)Cc1nc(N)nc(N(C)C)n1`: the cytotoxicity at 10 µM is -6.13%.
The value for `CN(C)C(=O)N1CCC(c2nc3ccc(N4CCCC4)cn3n2)CC1` was 3.16%; that for `CNc1ncccc1CN1CCN(C(C)=O)CC(C(N)=O)C1` (stereo unspecified) was 2.31%.
Take `CN(C)c1ccc(C(=O)N2CCCc3cc(OC(F)(F)F)ccc32)cn1`: the cytotoxicity at 10 µM is -45.9%.
Turning to `COCC1c2nnn(CC3CC3)c2CCN1C(=O)c1cc(C)[nH]c1C` (stereo unspecified), the cytotoxicity at 10 µM was -140%.
As to `O=C1CCCN1Cc1ncn2c1CN(C(=O)c1cccc(F)c1)CCC2`, the cytotoxicity at 10 µM is -12.1%.
As to `O=C(Cc1ccncc1)N1C[C@@H]2CC[C@H]1CN(Cc1cccnc1)C2`, the cytotoxicity at 10 µM was 2.89%.
Turning to `CCN(Cc1noc(CC(C)C)n1)Cc1ccccc1C(=O)O`, the cytotoxicity at 10 µM is -51.6%.
The value for `Cc1ccccc1CN1CC[C@H]2C[C@H](C(=O)N(C)C)O[C@H]2C1` was 4.36%; that for `Cc1nc(CN2CC[C@H](OCC3CC3)[C@@H]2Cc2cccnc2)cs1` was 0.15%.
For the molecule `Cc1ccc(-c2n[nH]cc2CNCC2CCS(=O)(=O)C2)o1` (stereo unspecified), the cytotoxicity at 10 µM is 12.4%.
As for `CC(=O)N(c1ccc(C)cc1)c1nc(CN2CCCC(C)C2)cs1` (stereo unspecified), the figure is -6.71%; as for `CC(NC(=O)NCCN1CCCC1)c1nncn1C` (stereo unspecified), -5.68%.
Take `CC(=O)N1CCCC1c1cc(Nc2nnc(C)s2)nc(C)n1` (stereo unspecified): the cytotoxicity at 10 µM is -18.2%.
Consider `CCOC(=O)CC1CCCCN1C(=O)c1cc(=O)[nH]c(=O)[nH]1` (stereo unspecified), for which the cytotoxicity at 10 µM came out at 5.76%.
For `CCN1CCC(CC(=O)N2CCn3cccc3C2c2cccnc2)CC1` (stereo unspecified), the cytotoxicity at 10 µM was -8.87%.
On to `O=C(Nc1ccc2c(ccn2CCN2CCOCC2)c1)c1ccccn1`, for which the cytotoxicity at 10 µM was 0.425%.
As for `CSCCNC(=O)c1coc(COc2ccc(F)cc2)n1`, the cytotoxicity at 10 µM came to 1.75%.
Regarding `COc1ccc(-c2ccoc2)cc1CNC1CCCC1`, the cytotoxicity at 10 µM is -3.45%.
On to `Nc1cc2c(nn1)CCN(C(=O)CC1CCCCC1)C2`, for which the cytotoxicity at 10 µM was -2.78%.
As for `CCOC(=O)c1ccc(Nc2ccc(OC)c(N3CCCC3=O)c2)nc1`, the cytotoxicity at 10 µM came to 8.46%.
As for `Cc1cc(=O)c(C(=O)N2CCN(C)c3ccccc3C2)c[nH]1`, the figure is 3.53%; as for `CC(C)=CCCC(C)(O)c1cc(C(N)=O)no1` (stereo unspecified), 3.56%.
As for `O=C(NC1CC1)N1CCN(c2cnccn2)CC1`, the cytotoxicity at 10 µM was -7.39%.
Regarding `O=C(Cc1ccccn1)N1CCC2(CC1)CN(CC1CC1)C(=O)CO2`, the cytotoxicity at 10 µM is 7.43%.
As to `CN(C)c1ncc(-c2cncnc2)c(C2CNCCO2)n1` (stereo unspecified), the cytotoxicity at 10 µM is 1.69%.
